The results in this text go back to ChEMBL document CHEMBL3124927, “New C(4)- and C(1)-derivatives of furo[3,4-c]pyridine-3-ones and related compounds: evidence for site-specific inhibition of the constitutive proteasome and its immunoisoform” (Bioorg Med Chem Lett, 2014).

Calls of active or inactive are those of the source. The rule behind the calls is not given here.

Data set [1] is filed under the species Oryctolagus cuniculus. Briefly: Inhibition of 20s constitutive proteasome beta 5 subunit chymotrypsin-like activity in rabbit erythrocytes using Suc-LLVY-AMC as substrate at 50 uM incubated for 15 mins prior to substrate addition measured after 45 mins by fluorescence assay relative to control. Type of data set: cell-based. The procedure, abridged:
(§1)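 Purified rabbit erythrocyte constitutive 20S fraction, 0.27 nM enzyme, pre-incubated 15 min with or without inhibitor before substrate addition. Buffer pH 7.5: 20 mM Tris, 1 mM DTT, 10% glycerol, 0.02% (w/v) SDS. Fluorescence read-out. IC50 is from a percent inhibition versus concentration plot, fitted with a Hill-type equation.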

The species entered for data set [2] is Oryctolagus cuniculus. Briefly: Inhibition of 20s constitutive proteasome beta 1 subunit caspase-like activity in rabbit erythrocytes using Z-LLE-betaNA as substrate at 50 uM incubated for 15 mins prior to substrate addition measured after 45 mins by fluorescence assay relative to control. Format: cell-based. In short, it runs like this:
as §1

Data set [3] in a line: Inhibition of 20s constitutive proteasome beta 2 subunit trypsin-like activity in rabbit erythrocytes using Boc-LRR-AMC as substrate incubated for 15 mins prior to substrate addition measured after 45 mins by fluorescence assay. Format: cell-based, Oryctolagus cuniculus. In short, it runs like this: (§2)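 Purified rabbit erythrocyte constitutive 20S fraction, 0.27 nM enzyme, pre-incubated 15 min with or without inhibitor, then Boc-LRR-AMC added. Buffer at pH 7.5. Fluorescence read-out. IC50 is from a plot of percent inhibition against inhibitor concentration, Hill-equation fit.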

Data set [4] deals with T1, Proteasome Macropain subunit MB1 (Homo sapiens) (UniProt P28074).
T1 sequence (whole entry): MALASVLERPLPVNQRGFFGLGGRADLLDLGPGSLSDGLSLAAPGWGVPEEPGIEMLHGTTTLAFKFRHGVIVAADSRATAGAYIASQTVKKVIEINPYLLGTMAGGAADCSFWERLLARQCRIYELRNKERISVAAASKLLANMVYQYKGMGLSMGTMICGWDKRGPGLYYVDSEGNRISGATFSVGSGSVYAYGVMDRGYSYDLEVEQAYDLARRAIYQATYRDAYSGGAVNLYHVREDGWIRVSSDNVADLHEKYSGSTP
As to the kind of experiment: Inhibition of 20s immunoproteasome beta 5 subunit chymotrypsin-like activity in human blood monocytes using Suc-LLVY-AMC as substrate at 100 uM preincubated for 2 mins followed by substrate addition by fluorescence assay. Type of data set: cell-based. In short, it runs like this: (§3)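 Purified immunoproteasome 20S fraction, run like the constitutive assay but with a 2-min pre-incubation with inhibitor before adding the respective substrate. Fluorescence read-out. IC50 is from percent inhibition versus concentration, fitted with a Hill-number equation.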

In data set [5] the target is T2, Proteasome component C5 (Homo sapiens) (UniProt P20618).
T2 sequence (whole entry): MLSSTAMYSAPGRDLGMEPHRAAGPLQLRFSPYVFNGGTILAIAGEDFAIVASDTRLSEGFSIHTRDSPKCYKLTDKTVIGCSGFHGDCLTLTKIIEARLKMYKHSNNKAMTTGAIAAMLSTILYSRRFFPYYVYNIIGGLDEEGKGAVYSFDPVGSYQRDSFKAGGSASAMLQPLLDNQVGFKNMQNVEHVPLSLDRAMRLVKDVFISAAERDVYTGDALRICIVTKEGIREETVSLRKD
Briefly: Inhibition of 20s immunoproteasome beta 1 subunit caspase-like activity in human blood monocytes using Z-LLE-betaNA as substrate at 100 uM preincubated for 2 mins followed by substrate addition by fluorescence assay. Type of data set: cell-based. In short, it runs like this: as §3

Data set [6] in a line: Inhibition of 20s constitutive proteasome beta 5 subunit chymotrypsin-like activity in rabbit erythrocytes using Suc-LLVY-AMC as substrate incubated for 15 mins prior to substrate addition measured after 45 mins by fluorescence assay. Type of data set: cell-based, Oryctolagus cuniculus. In short, it runs like this: as §1
For data set [7], the species on record is Oryctolagus cuniculus. As to the kind of experiment: Inhibition of 20s constitutive proteasome beta 1 subunit caspase-like activity in rabbit erythrocytes using Z-LLE-betaNA as substrate at 25 uM incubated for 15 mins prior to substrate addition measured after 45 mins by fluorescence assay relative to control. Type of data set: cell-based. The procedure, abridged:
as §1

Data set [8] has as its target Cathepsin B (Homo sapiens) (UniProt P07858). Briefly: Inhibition of human cathepsin B using Z-RR-AMC as substrate by fluorescence assay. The procedure, abridged: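 Human cathepsin B fraction, Z-RR-AMC substrate, at 37 °C in 352 mM KH2PO4, 48 mM Na2HPO4, 1 mM EDTA, 1 mM DTT, pH 6. Fluorescence read-out. IC50 is from percent inhibition versus inhibitor concentration.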

For data set [9], the target named is T3, Calpain-1 catalytic subunit (Homo sapiens) (UniProt P07384).
T3 sequence (whole entry): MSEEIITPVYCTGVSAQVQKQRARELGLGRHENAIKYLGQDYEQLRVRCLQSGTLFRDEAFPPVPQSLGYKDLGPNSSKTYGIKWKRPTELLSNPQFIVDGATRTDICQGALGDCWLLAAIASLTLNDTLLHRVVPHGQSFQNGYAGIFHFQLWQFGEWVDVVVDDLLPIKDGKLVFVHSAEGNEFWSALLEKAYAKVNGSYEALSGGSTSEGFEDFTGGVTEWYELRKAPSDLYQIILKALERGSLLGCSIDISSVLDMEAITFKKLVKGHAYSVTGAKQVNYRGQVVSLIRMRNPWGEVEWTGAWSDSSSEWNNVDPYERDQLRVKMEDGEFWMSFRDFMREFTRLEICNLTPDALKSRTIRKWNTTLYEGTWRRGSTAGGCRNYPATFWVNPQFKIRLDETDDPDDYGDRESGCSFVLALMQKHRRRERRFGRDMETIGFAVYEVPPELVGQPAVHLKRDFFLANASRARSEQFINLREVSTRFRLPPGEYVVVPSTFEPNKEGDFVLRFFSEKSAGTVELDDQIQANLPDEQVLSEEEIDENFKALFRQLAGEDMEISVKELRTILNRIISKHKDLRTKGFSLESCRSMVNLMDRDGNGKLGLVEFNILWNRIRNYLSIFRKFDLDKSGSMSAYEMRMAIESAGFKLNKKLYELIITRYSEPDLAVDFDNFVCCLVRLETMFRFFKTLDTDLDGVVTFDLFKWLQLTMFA
As to the kind of experiment: Inhibition of human calpain-1 using Suc-LLVY-AMC as substrate by fluorescence assay. In short, it runs like this:
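Human calpain I fraction, Suc-LLVY-AMC substrate, at 25 °C in 50 mM Tris, 10 mM DTT with CaCl2, pH 7.2. Fluorescence read-out. IC50 is from percent inhibition versus inhibitor concentration.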

Data set [10] is filed under the species Oryctolagus cuniculus. As to the kind of experiment: Inhibition of 20s constitutive proteasome beta 1 subunit caspase-like activity in rabbit erythrocytes using Z-LLE-betaNA as substrate at 100 uM incubated for 15 mins prior to substrate addition measured after 45 mins by fluorescence assay relative to control. Format: cell-based. The procedure, abridged: as §1

Data set [11] can be described thus: Inhibition of 20s constitutive proteasome beta 1 subunit caspase-like activity in rabbit erythrocytes using Z-LLE-betaNA as substrate incubated for 15 mins prior to substrate addition measured after 45 mins by fluorescence assay. Type of data set: cell-based, Oryctolagus cuniculus. The procedure, abridged: as §1
The species named for data set [12] is Oryctolagus cuniculus. As to the kind of experiment: Inhibition of 20s constitutive proteasome beta 2 subunit trypsin-like activity in rabbit erythrocytes using Boc-LRR-AMC as substrate at 50 uM incubated for 15 mins prior to substrate addition measured after 45 mins by fluorescence assay relative to control. Format: cell-based. In short, it runs like this:
as §2

The species entered for data set [13] is Oryctolagus cuniculus. Briefly: Inhibition of 20s constitutive proteasome beta 5 subunit chymotrypsin-like activity in rabbit erythrocytes using Suc-LLVY-AMC as substrate at 100 uM incubated for 15 mins prior to substrate addition measured after 45 mins by fluorescence assay relative to control. Type of data set: cell-based. The procedure, abridged:
as §1

The target in data set [14] is T1, Proteasome Macropain subunit MB1 (Homo sapiens). Briefly: Inhibition of 20s immunoproteasome beta 5 subunit chymotrypsin-like activity in human blood monocytes using Suc-LLVY-AMC as substrate at 100 to 2000 nM preincubated for 2 mins followed by substrate addition by fluorescence assay. Format: cell-based. The procedure, abridged:
as §3

The target in data set [15] is Proteasome Macropain subunit (Homo sapiens) (UniProt P49721). As to the kind of experiment: Inhibition of 20s immunoproteasome beta 2 subunit trypsin-like activity in human blood monocytes using Boc-LRR-AMC as substrate at 100 to 2000 nM preincubated for 2 mins followed by substrate addition by fluorescence assay. Type of data set: cell-based. The procedure, abridged:
as §3

The next data set deals with HeLa. As to the kind of experiment: Cytotoxicity against human HeLa cells assessed as decrease cell attachment after 18 to 72 hrs by XTT assay. Type of data set: cell-based. The procedure, abridged: (§4)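 HeLa cells seeded and handled as for the in-cell proteasome assay, then exposed to inhibitor for 18 or 72 h. Viability read as XTT reduction to formazan by mitochondrial dehydrogenases: 3 h with 1 mg/mL XTT, absorbance at 485 nm.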

In data set [16] the test system is mitochondrial dehydrogenase activity (cytotoxicity readout). Briefly: Cytotoxicity against human HeLa cells assessed as inhibition of mitochondrial dehydrogenase activity at 50 uM after 18 to 72 hrs by XTT assay relative to control. The conditions noted are these: read-out: INH. Type of data set: cell-based. The procedure, abridged:
as §4

Data set [17] is filed under the species Oryctolagus cuniculus. As to the kind of experiment: Inhibition of 20s constitutive proteasome beta 2 subunit trypsin-like activity in rabbit erythrocytes using Boc-LRR-AMC as substrate at 100 uM incubated for 15 mins prior to substrate addition measured after 45 mins by fluorescence assay relative to control. Type of data set: cell-based. The procedure, abridged: as §2

Proteasome Macropain subunit (Homo sapiens), sequence (P49721 whole entry): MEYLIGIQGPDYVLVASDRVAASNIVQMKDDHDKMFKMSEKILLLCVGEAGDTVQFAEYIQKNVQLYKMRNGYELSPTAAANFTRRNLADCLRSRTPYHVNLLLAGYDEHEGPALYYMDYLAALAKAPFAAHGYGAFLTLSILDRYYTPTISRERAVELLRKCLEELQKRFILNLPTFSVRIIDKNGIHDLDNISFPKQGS

`CCN(CC)CC(O)Cn1cnc2sc(-c3ccccc3)cc2c1=O` (stereo not drawn): the values for the inhibition in the data set listed under Oryctolagus cuniculus [1] and in the data set filed under Oryctolagus cuniculus [2] were 36% and 25%, respectively. Besides, the IC50 in data set [3] (read-out: IC50) worked out at 19.4 µM.

`O=c1c2cc(-c3ccccc3)sc2ncn1CCc1ccc(Cl)cc1`: the inhibition entry in [4] and in data set [5] was “inactive” in each case. Also, the IC50 in data set [3] (read-out: IC50) amounted to 9.9 µM.

For `CC1(C)OC(=O)c2c1ccnc2Nc1ccc(S(N)(=O)=O)cc1`, the IC50 entry in [6] and in data set [3] was “Not Active” each time. Further, the inhibition entry (in the data set listed under Oryctolagus cuniculus [7]; in data set [8]; in [9]) was “inactive” each time.

The molecule `CC1(C)OC(=O)c2c1ccnc2S` yielded an inhibition in the data set filed under Oryctolagus cuniculus [10] of 48%. Moreover, the half-inhibitory concentration (IC50) was 79 µM in data set [6] (read-out: IC50) and “Not Active” in [3]. Moreover, the inhibition result in [8] and in data set [9] was “inactive” each time.

Consider `O=c1c2c(-c3ccc(Cl)cc3)csc2ncn1CCc1ccc(F)cc1`, for which the IC50 result in data set [11] and in data set [6] was “Not Active” throughout. The molecule further returned an inhibition in the data set filed under Oryctolagus cuniculus [12] of 56%.

As to `O=C1OC2(CCCCC2)c2ccnc(S)c21`, the figures for the inhibition in the data set listed under Oryctolagus cuniculus [10] and in the data set filed under Oryctolagus cuniculus [13] were 20% and 52%, respectively. Further, the IC50 entry in data set [3] is listed as “Not Active”. Further, the inhibition entry in [8] and in data set [9] was “inactive” each time.

Regarding `CC1(C)OC(=O)c2c1ccnc2NCc1ccccc1`, the inhibition result in data set [14], in data set [15], in [8] and in data set [9] was “inactive” in each case. For the same molecule, the Activity result in the data set with HeLa is on record as “Toxic”. Also, the cytotoxicity at 50 µM in [16] was 35%.

`Cc1sc2ncn(CCCn3ccnc3)c(=O)c2c1C`: the IC50 entry in data set [11] and in data set [6] was “Not Active” each time. The molecule further came in with an inhibition in the data set filed under Oryctolagus cuniculus [12] of 42%.

With `CC1(C)OC(=O)c2c1ccnc2Nc1ccc(Cl)cc1`, the inhibition stood at 41.5% in the data set filed under Oryctolagus cuniculus [10] and 24.5% in the data set filed under Oryctolagus cuniculus [13]. Besides, the IC50 result in data set [3] was “Not Active”. The inhibition result in [8] and in data set [9] was “inactive” each time.

Take `CCC1(C)OC(=O)c2c1ccnc2N` (stereo not drawn): the values for the concentration for half-maximal inhibition (IC50) in data set [11] (read-out: IC50) and in data set [3] were 7 µM and “Not Active”, respectively. Further, the inhibition in the data set filed under Oryctolagus cuniculus [13] turned out to be 21.5%. Also, the inhibition result in [8] and in data set [9] was “inactive” in each case.

The molecule `CC1(C)OC(=O)c2c1ccnc2N1CCCCC1` yielded an inhibition in the data set filed under Oryctolagus cuniculus [10] of 41.6%. In addition, the IC50 entry in data set [6] and in [3] was “Not Active” each time. Further, the inhibition entry in data set [8] and in data set [9] was “inactive” in each case.

For `CC1(C)OC(=O)c2c1ccnc2NNC(N)=S`, the inhibition in the data set listed under Oryctolagus cuniculus [10] was determined as 41%; in the data set listed under Oryctolagus cuniculus [13] it was 26%; in the data set filed under Oryctolagus cuniculus [17], 29%. Further, the inhibition entry in [8] and in data set [9] was “inactive” each time.
